From ChEMBL document CHEMBL4014306, “Pyrazolopyrimidines as Potent Stimulators for Transient Receptor Potential Canonical 3/6/7 Channels” (J Med Chem, 2017)
Activity calls are given as the source filed them. The calls are words filed in the database; no cut-off is given here.

Experiments:
[1] = target: T1, Short transient receptor potential channel 6 (Mus musculus, UniProt Q61143); test: Agonist activity at mouse TRPC6 expressed in HEK293 cells co-expressing Gq11-PLCbeta fused M5 receptor assessed as peak current changes at +80 mV by whole cell patch-clamp method; type: cell-based
T1 sequence (Q61143 whole entry): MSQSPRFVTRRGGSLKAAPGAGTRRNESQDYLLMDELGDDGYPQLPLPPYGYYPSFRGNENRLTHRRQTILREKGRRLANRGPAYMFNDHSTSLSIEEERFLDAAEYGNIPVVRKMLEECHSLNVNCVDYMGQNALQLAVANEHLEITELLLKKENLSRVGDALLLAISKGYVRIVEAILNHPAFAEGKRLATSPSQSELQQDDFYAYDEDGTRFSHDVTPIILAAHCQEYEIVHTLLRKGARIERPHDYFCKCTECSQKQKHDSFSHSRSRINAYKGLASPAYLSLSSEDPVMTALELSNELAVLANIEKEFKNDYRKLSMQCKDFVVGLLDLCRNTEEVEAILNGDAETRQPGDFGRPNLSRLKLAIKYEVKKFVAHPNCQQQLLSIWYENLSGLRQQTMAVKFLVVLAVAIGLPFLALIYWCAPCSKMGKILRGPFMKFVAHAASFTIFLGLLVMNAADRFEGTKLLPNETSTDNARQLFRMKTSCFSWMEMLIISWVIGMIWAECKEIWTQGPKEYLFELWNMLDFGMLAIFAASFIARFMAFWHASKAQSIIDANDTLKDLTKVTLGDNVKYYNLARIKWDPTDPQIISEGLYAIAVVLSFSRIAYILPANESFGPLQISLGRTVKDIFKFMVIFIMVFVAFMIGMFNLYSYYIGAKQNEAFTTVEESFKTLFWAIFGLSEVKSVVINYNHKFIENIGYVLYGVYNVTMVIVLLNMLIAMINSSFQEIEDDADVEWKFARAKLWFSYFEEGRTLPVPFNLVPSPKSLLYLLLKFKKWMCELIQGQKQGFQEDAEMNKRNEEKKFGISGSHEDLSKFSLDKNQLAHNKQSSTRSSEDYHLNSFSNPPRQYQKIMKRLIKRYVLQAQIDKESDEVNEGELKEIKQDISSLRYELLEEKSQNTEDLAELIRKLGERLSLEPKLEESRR
Method in brief: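 Whole-cell patch clamp of TRPC6/M5 HEK293 cells. Pipette solution: 110 CsCl, 10 BAPTA, 4.77 CaCl2 (400 nM free Ca2+), pH 7.2. Bath at 0.1 mM Ca2+, pH 7.4. Ramps from +100 to −100 mV (100 ms) every 1 s from a 0 mV holding potential. Concentrations of 0.1–100 μM applied consecutively by perfusion. EC50 from currents at +80 mV.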

[2] = target: T2, Short transient receptor potential channel 4 (Mus musculus) (UniProt Q9QUQ5); test: Agonist activity at mouse TRPC4beta expressed in HEK293 cells co-expressing MOR assessed as induction of membrane depolarization at 33 uM measured for 2.5 mins by FLIPR membrane potential dye-based fluorescence assay; type: cell-based
T2 sequence (whole entry): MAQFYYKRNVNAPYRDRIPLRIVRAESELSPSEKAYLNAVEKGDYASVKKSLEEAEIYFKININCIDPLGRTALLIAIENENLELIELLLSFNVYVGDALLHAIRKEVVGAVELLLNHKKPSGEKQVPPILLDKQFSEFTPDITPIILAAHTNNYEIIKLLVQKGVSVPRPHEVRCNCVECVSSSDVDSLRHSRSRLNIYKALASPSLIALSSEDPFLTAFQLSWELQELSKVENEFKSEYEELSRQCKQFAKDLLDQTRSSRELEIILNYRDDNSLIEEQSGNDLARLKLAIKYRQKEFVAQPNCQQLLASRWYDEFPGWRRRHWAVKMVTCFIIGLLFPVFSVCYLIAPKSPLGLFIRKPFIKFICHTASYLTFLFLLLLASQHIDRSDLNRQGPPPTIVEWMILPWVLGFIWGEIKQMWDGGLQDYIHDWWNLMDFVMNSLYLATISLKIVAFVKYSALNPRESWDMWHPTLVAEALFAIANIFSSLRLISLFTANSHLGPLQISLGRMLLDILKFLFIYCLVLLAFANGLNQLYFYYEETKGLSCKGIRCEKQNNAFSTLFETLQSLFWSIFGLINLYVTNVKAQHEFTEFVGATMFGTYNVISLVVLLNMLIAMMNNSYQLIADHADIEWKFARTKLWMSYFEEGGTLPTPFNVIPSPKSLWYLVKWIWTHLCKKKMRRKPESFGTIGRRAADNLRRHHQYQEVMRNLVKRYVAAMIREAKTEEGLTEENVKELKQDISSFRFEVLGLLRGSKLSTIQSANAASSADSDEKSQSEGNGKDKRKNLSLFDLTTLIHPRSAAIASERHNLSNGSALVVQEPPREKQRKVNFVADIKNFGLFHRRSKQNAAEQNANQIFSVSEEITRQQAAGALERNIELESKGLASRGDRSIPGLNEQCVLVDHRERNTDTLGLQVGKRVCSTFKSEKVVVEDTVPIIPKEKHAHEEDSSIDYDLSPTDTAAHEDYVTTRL

[3] = target: Transient receptor potential cation channel subfamily A member 1 (Homo sapiens) (UniProt O75762); test: Agonist activity at human TRPA1 expressed in HEK293 cells assessed as increase in intracellular calcium level at 33 uM measured for 2.5 mins by Fluo-8-AM dye based fluorescence assay; type: cell-based
Transient receptor potential cation channel subfamily A member 1 (Homo sapiens), sequence (O75762 whole entry): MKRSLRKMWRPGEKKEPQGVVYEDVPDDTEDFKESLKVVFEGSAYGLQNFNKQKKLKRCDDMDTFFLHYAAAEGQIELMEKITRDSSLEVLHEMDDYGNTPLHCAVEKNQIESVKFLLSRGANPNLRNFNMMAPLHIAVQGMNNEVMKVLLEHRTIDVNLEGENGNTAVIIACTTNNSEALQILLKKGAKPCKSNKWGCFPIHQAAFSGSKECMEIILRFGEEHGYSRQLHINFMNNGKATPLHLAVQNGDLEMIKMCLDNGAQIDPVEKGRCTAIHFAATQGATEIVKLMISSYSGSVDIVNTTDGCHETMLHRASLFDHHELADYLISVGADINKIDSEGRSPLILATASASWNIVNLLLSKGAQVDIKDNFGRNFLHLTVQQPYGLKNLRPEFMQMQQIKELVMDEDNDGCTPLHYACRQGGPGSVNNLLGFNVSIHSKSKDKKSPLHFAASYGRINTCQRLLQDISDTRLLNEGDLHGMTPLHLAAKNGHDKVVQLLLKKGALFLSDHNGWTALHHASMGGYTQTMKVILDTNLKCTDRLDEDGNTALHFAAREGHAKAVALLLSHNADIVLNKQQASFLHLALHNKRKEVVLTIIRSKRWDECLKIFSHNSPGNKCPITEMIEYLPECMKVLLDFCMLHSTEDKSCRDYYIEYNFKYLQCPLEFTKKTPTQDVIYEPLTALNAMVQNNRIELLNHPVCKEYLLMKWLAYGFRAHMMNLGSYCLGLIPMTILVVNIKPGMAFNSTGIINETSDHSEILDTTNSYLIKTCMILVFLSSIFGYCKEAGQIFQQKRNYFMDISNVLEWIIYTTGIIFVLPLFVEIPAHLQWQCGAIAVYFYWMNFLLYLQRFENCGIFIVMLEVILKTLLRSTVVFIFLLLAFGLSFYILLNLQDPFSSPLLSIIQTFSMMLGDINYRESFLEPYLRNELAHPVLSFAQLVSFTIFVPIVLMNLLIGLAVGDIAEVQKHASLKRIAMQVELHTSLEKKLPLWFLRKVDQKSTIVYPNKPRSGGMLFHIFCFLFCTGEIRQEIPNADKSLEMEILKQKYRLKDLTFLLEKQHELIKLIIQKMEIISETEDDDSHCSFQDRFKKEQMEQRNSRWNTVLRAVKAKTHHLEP

[4] = target: Transient receptor potential cation channel subfamily V member 4 (Homo sapiens) (UniProt Q9HBA0); test: Agonist activity at human TRPV4 expressed in HEK293 cells assessed as increase in intracellular calcium level at 33 uM measured for 2.5 mins by Fluo-8-AM dye based fluorescence assay; type: cell-based
Transient receptor potential cation channel subfamily V member 4 (Homo sapiens), sequence (Q9HBA0 whole entry): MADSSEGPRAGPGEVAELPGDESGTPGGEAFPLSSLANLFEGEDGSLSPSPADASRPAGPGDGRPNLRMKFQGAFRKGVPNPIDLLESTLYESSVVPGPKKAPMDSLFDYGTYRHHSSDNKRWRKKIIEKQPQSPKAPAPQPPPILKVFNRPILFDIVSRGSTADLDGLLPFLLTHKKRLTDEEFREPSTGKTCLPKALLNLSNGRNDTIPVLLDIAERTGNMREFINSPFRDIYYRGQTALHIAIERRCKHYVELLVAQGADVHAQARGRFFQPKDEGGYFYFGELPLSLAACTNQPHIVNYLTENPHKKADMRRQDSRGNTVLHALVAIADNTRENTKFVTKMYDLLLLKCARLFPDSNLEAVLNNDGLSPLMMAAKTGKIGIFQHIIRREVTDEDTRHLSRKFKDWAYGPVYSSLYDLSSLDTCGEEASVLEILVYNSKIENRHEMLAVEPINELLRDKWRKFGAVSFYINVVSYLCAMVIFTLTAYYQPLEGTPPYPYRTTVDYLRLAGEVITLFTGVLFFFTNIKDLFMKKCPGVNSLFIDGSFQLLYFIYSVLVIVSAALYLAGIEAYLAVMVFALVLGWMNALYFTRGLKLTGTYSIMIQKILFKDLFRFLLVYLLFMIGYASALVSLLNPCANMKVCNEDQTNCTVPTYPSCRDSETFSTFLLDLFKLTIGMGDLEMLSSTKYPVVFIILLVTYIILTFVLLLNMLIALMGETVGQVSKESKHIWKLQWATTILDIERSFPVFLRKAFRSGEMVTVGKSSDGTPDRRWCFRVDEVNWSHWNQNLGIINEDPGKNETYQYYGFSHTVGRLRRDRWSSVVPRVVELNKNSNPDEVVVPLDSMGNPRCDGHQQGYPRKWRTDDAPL

[5] = target: T2, Short transient receptor potential channel 4 (Mus musculus); test: Agonist activity at mouse TRPC4beta expressed in HEK293 cells co-expressing MOR assessed as increase in intracellular calcium level at 33 uM measured for 2.5 mins by Fluo-8-AM dye-based fluorescence assay; type: cell-based
[6] = target: Transient receptor potential cation channel subfamily M member 8 (Mus musculus) (UniProt Q8R4D5); test: Inhibition of mouse TRPM8 expressed in HEK293 cells assessed as decrease in menthol-evoked increase in intracellular calcium level at 22 uM preincubated for 2 mins followed by menthol addition measured for 2.5 mins by Fluo8-AM dye-based fluorescence assay relative to control
Transient receptor potential cation channel subfamily M member 8 (Mus musculus), sequence (Q8R4D5 whole entry): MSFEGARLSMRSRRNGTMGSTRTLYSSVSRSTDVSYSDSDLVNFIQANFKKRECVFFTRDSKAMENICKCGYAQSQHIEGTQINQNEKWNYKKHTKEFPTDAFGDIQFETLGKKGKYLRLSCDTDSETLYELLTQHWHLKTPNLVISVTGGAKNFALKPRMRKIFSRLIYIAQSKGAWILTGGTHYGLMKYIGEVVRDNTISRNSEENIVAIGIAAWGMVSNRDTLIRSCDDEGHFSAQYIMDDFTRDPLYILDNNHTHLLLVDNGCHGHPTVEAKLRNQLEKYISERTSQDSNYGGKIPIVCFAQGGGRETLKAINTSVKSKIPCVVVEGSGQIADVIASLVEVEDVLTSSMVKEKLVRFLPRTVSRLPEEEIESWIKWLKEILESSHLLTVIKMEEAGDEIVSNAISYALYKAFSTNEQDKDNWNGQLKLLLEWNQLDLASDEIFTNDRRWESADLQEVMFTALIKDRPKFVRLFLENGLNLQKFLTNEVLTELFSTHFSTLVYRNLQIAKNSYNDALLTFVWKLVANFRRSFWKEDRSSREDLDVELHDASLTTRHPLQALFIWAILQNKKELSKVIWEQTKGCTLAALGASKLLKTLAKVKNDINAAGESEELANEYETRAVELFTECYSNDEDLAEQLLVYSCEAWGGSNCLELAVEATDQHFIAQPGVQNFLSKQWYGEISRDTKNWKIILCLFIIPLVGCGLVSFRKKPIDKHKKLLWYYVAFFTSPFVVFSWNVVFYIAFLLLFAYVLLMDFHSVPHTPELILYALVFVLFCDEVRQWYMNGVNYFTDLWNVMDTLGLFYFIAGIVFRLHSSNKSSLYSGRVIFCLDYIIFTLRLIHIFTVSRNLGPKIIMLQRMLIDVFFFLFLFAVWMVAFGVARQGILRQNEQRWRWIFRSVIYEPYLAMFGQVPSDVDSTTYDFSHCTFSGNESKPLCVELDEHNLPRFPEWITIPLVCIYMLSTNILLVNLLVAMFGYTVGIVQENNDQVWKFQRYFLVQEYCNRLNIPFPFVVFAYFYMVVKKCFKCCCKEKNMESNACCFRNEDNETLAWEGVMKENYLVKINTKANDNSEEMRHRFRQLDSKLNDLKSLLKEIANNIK

CCOC(=O)N1CCC(c2cc(O)n3nc(C)c(-c4ccc(F)cc4)c3n2)CC1
EC50 [1]: 2.5 to 6.28 µM
Activity [2]: inactive
Activity [3]: inactive
Activity [4]: inactive
Activity [5]: inactive
inhibition [6]: 22%

Cc1nn2c(O)cc(C3CCN(C(=O)OCc4ccccc4)CC3)nc2c1-c1ccc(Cl)cc1
EC50 [1]: 2.05 µM
Activity [2]: inactive
Activity [3]: inactive
Activity [4]: inactive
Activity [5]: inactive

Cc1nn2c(O)cc(C3CCN(C(=O)OCc4ccccc4)CC3)nc2c1-c1ccc(F)cc1
EC50 [1]: 3.24 µM
Activity [2]: inactive
Activity [3]: inactive
Activity [4]: inactive
Activity [5]: inactive
inhibition [6]: 35%

CCOC(=O)N1CCC(c2cc(O)n3nc(C)c(-c4ccc(C(F)(F)F)cc4)c3n2)CC1
EC50 [1]: 0.89 µM
Activity [2]: inactive
Activity [3]: inactive
Activity [4]: inactive
Activity [5]: inactive
inhibition [6]: 17%
